Assay results: ChEMBL document CHEMBL1255265, “Linezolid and tiamulin cross-resistance in Staphylococcus aureus mediated by point mutations in the peptidyl transferase center” (2008)
Values after ≈ are worked out from the molar mass of the structure shown.

Assays:
Escherichia coli [1] = assay: Antimicrobial activity against Escherichia coli KM87-88 harboring Arg141Ser mutation in rplC gene by agar dilution method in presence of 16 ug/ml polymyxin B nonapeptide; type: functional
In short: (§1)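 MIC by agar dilution following BSAC guidelines in Mueller-Hinton medium. For E. coli, the medium was supplemented with 16 μg/ml polymyxin B nonapeptide to permeabilize the gram-negative envelope.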

Escherichia coli [2] = assay: Antimicrobial activity against Escherichia coli KM55-68 harboring G2576U mutation in 23S rRNA by agar dilution method in presence of 16 ug/ml polymyxin B nonapeptide; type: functional; in short: as §1
Escherichia coli [3] = assay: Antimicrobial activity against Escherichia coli KM85-86 harboring Lys157Gln mutation in rplC gene by agar dilution method in presence of 16 ug/ml polymyxin B nonapeptide; type: functional; in short: as §1
Staphylococcus aureus [4] = assay: Antimicrobial activity against Staphylococcus aureus KM187+198 harboring G2576U mutation in 23S rRNA by agar dilution method; type: functional
In short: (§2)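 S. aureus MICs were determined by agar dilution per BSAC guidelines in Mueller-Hinton medium, without supplement.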

Staphylococcus aureus [5] = assay: Antimicrobial activity against mutS-expressing Staphylococcus aureus RN4220 measured after 1 day of subculturing by agar dilution method; type: functional; conditions: RN4220, 24 h
In short: (§3)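 Resistant mutants were selected by serial subculture in Mueller-Hinton medium containing antibiotic, and time to emergence of resistance was recorded. MICs were determined by agar dilution per BSAC guidelines.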

Staphylococcus aureus [6] = assay: Antimicrobial activity against tiamulin resistant Staphylococcus aureus 8325-4 after 1 day of subculturing by agar dilution method; type: functional; conditions: 8325-4, 24 h; in short: as §3
Staphylococcus aureus [7] = assay: Antimicrobial activity against Staphylococcus aureus NRS120 clinical isolate harboring G2576U mutation in 23S rRNA by agar dilution method; type: functional; in short: as §2
Staphylococcus aureus [8] = assay: Antimicrobial activity against Staphylococcus aureus RN4220 by agar dilution method; type: functional; in short: as §2
Staphylococcus aureus [9] = assay: Antimicrobial activity against Staphylococcus aureus KM164-165 harboring Gly155Arg mutation in rplC gene by agar dilution method; type: functional; in short: as §2
Escherichia coli [10] = assay: Antimicrobial activity against Escherichia coli KM74 harboring U2500A mutation in 23S rRNA by agar dilution method in presence of 16 ug/ml polymyxin B nonapeptide; type: functional; in short: as §1
Escherichia coli [11] = assay: Antimicrobial activity against Escherichia coli KM69-73 harboring G2447U mutation in 23S rRNA by agar dilution method in presence of 16 ug/ml polymyxin B nonapeptide
Staphylococcus aureus [12] = assay: Antimicrobial activity against Staphylococcus aureus KM166-167 harboring Ser158Leu mutation in rplC gene by agar dilution method; type: functional; in short: as §2
Staphylococcus aureus [13] = assay: Antimicrobial activity against Staphylococcus aureus KM168 harboring Arg149Ser mutation in rplC gene by agar dilution method; type: functional; in short: as §2
Escherichia coli [14] = assay: Antimicrobial activity against Escherichia coli KM89-94 harboring G2576U mutation in 23S rRNA by agar dilution method in presence of 16 ug/ml polymyxin B nonapeptide; type: functional; in short: as §1
Escherichia coli [15] = assay: Antimicrobial activity wild type Escherichia coli SQ110 by agar dilution method in presence of 16 ug/ml polymyxin B nonapeptide; type: functional; in short: as §1
Staphylococcus aureus [16] = assay: Antimicrobial activity against wild type Staphylococcus aureus RN4220 measured after 2 days of subculturing by agar dilution method; type: functional; conditions: RN4220, 48 h; in short: as §3
Staphylococcus aureus [17] = assay: Antimicrobial activity against Staphylococcus aureus NRS119 clinical isolate harboring G2576U mutation in 23S rRNA by agar dilution method; type: functional; in short: as §2
Staphylococcus aureus [18] = assay: Antimicrobial activity against Staphylococcus aureus NRS121 clinical isolate harboring G2576U mutation in 23S rRNA by agar dilution method; type: functional; in short: as §2
Escherichia coli [19] = assay: Antimicrobial activity against Escherichia coli KM75-84 harboring Gly153Arg mutation in rplC gene by agar dilution method in presence of 16 ug/ml polymyxin B nonapeptide; type: functional; in short: as §1
Escherichia coli [20] = assay: Antimicrobial activity against tiamulin resistant Escherichia coli SQ110 by agar dilution method; type: functional
Escherichia coli [21] = assay: Antimicrobial activity wild type Escherichia coli SQ110 by agar dilution method; type: functional

C=C[C@]1(C)C[C@@H](OC(=O)CSCCN(CC)CC)[C@]2(C)[C@H](C)CC[C@]3(CCC(=O)[C@H]32)[C@@H](C)[C@@H]1O [TIAMULIN]
MIC (Escherichia coli [1]): 64 µg/mL | MIC (Escherichia coli [2]): 64 µg/mL | MIC (Escherichia coli [3]): 32 µg/mL | MIC (Staphylococcus aureus [4]): 16 µg/mL (≈ 32.4 µM) | MIC (Staphylococcus aureus [5]): 2 µg/mL (≈ 4.05 µM) | MIC (Staphylococcus aureus [6]): 1 µg/mL (≈ 2.03 µM) | MIC (Staphylococcus aureus [7]): 32 µg/mL (≈ 64.8 µM) | MIC (Staphylococcus aureus [8]): 1 µg/mL (≈ 2.03 µM) | MIC (Staphylococcus aureus [9]): 8 µg/mL (≈ 16.2 µM) | MIC (Escherichia coli [10]): 64 µg/mL | MIC (Escherichia coli [11]): 64 µg/mL | MIC (Staphylococcus aureus [12]): 16 µg/mL (≈ 32.4 µM) | MIC (Staphylococcus aureus [13]): 8 µg/mL (≈ 16.2 µM) | MIC (Escherichia coli [14]): 64 µg/mL | MIC (Escherichia coli [15]): 8 µg/mL | MIC (Staphylococcus aureus [16]): 1 µg/mL (≈ 2.03 µM) | MIC (Staphylococcus aureus [17]): 32 µg/mL (≈ 64.8 µM) | MIC (Staphylococcus aureus [18]): 32 µg/mL (≈ 64.8 µM) | MIC (Escherichia coli [19]): 32 µg/mL | MIC (Escherichia coli [20]): 128 µg/mL (≈ 259 µM)

CC(=O)NC[C@H]1CN(c2ccc(N3CCOCC3)c(F)c2)C(=O)O1 [LINEZOLID]
MIC (Escherichia coli [1]): 16 µg/mL | MIC (Escherichia coli [2]): 64 µg/mL | MIC (Escherichia coli [3]): 16 µg/mL | MIC (Staphylococcus aureus [4]): 64 µg/mL (≈ 190 µM) | MIC (Escherichia coli [21]): 256 µg/mL (≈ 759 µM) | MIC (Staphylococcus aureus [7]): 64 µg/mL (≈ 190 µM) | MIC (Escherichia coli [10]): 64 µg/mL | MIC (Escherichia coli [11]): 64 µg/mL | MIC (Escherichia coli [14]): 64 µg/mL | MIC (Escherichia coli [15]): 16 µg/mL | MIC (Staphylococcus aureus [17]): 64 µg/mL (≈ 190 µM) | MIC (Staphylococcus aureus [18]): 64 µg/mL (≈ 190 µM) | MIC (Escherichia coli [19]): 16 µg/mL
